Experimental data reported in ChEMBL document CHEMBL1649306, “Arylimidamide DB766, a potential chemotherapeutic candidate for Chagas' disease treatment” (Antimicrob Agents Chemother, 2010).
Active and inactive are the calls of the source. The calls are words filed in the database; no cut-off is given here.

How the values were obtained:
Trypanosoma cruzi [1] = assay: Antitrypanosomal activity against bloodstream forms of Trypanosoma cruzi Columbian after 24 hrs by light microscopy in presence of 50% mouse blood; type: functional, organism-based
Procedure, shortened: (§1)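 Bloodstream trypomastigotes kept at 4°C for 24 h in freshly isolated 50% mouse blood with serial dilutions (up to 32 μM). Motile live parasites counted in a Neubauer chamber by light microscopy; IC50 calculated as concentration reducing parasite number by 50%.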

Mus musculus [2] = assay: Cytotoxicity against Swiss-Webster mouse assessed as effect on creatine kinase at 100 mg/kg/day measured after 14 days postinfection; type: organism-based; details: in vivo, 336 h
Trypanosoma cruzi [3] = assay: Antitrypanosomal activity against Trypanosoma cruzi Columbian bloodstream forms infected in C3H mouse assessed as decrease in parasite-induced cardiac inflammation at 100 mg/kg/day, ip administered 5 days postinfection for 10 consecutive days measured after 43 days; type: functional, Heart; design: scale not given: the % may be the effect or the level left; details: route intraperitoneal
Procedure, shortened: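 Male C3H/He mice infected i.p. with 5 × 10^3 Colombian strain bloodstream forms, given 100 mg/kg/day i.p. daily for 10 days. At 43 dpi, H&E-stained 3 μm heart sections scored for amastigote nests and infiltrates (>10 mononuclear cells) over at least 100 fields. Three sections each from at least three mice.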

Mus musculus [4] = assay: Toxicity in […](H-2k) mouse assessed as mortality at cumulative dose of 200 mg/kg, ip measured after 48 hrs; type: organism-based; design: dose 200 mg/kg, route intraperitoneal; details: in vivo
Procedure, shortened: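 Uninfected 8–10-week-old female and male Swiss Webster and C3H/He (H-2k) mice injected i.p. on day 1 every 2 h with escalating doses: 5, 15, 30, 50 and 100 mg/kg (cumulative 20, 50, 100, 200 mg/kg). Toxic and subtoxic signs inspected on days 2–3 per OECD guidelines; tolerated dose set at 48 h.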

Trypanosoma cruzi [5] = assay: Antitrypanosomal activity against Trypanosoma cruzi Y bloodstream forms infected in Swiss-Webster mouse assessed as decrease in cardiac parasite load at 100 mg/kg/day, ip administered 5 days postinfection for 10 alternate days measured after 14 days postinfection; type: functional, Heart; design: scale not given: the % may be the effect or the level left; details: route intraperitoneal
Trypanosoma cruzi [6] = assay: Antitrypanosomal activity against bloodstream forms of Trypanosoma cruzi Y after 24 hrs by light microscopy; type: functional, organism-based
Procedure, shortened: (§2)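 Bloodstream trypomastigotes from infected Swiss mice at peak parasitemia, 5.0 × 10^6 cells/ml in RPMI 1640 with 5% FBS. Exposed at 37°C to serial dilutions from 0 to 32 μM. Motile live parasites counted by light microscopy in a Neubauer chamber, then IC50 calculated.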

Trypanosoma cruzi [7] = assay: Antitrypanosomal activity against Trypanosoma cruzi 875 epimastigotes after 24 hrs by light microscopy; type: functional, organism-based; details: Trypanosoma cruzi, 875, 24 h
Procedure, shortened: (§3)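 Epimastigotes from 5-day exponential cultures, 5 × 10^6 parasites/ml in LIT medium, incubated at 28°C up to 96 h with DB766 0 to 32 μM or Bz 0 to 250 μM. Counted daily in a Neubauer chamber. IC50 averaged from at least three determinations in duplicate.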

Trypanosoma cruzi [8] = assay: Antitrypanosomal activity against Trypanosoma cruzi Y bloodstream forms infected in Swiss-Webster mouse assessed as reduction in parasite-induced weight loss in mouse at 25 mg/kg/day, ip administered 5 days postinfection for 10 consecutive days measured on day 120; type: functional, organism-based
Procedure, shortened: (§4)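 Body weight of infected, treated mice followed from 0 to 120 dpi.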

Trypanosoma cruzi [9] = assay: Antitrypanosomal activity against bloodstream forms of Trypanosoma cruzi YuYu after 24 hrs by light microscopy in presence of 50% mouse blood; type: functional, organism-based; procedure, shortened: as §1
Trypanosoma cruzi [10] = assay: Antitrypanosomal activity against Trypanosoma cruzi Columbian bloodstream forms infected in C3H mouse assessed as decrease in parasite load in 50 mg/kg/day, po administered 5 days postinfection for 10 consecutive days measured after 120 days; type: functional, organism-based
Trypanosoma cruzi [11] = assay: Antitrypanosomal activity against bloodstream forms of Trypanosoma cruzi Y infected in Swiss mouse cardiomyocytes assessed as parasite mitochondrial swelling at 10 ug/ml after 2 hrs by transmission electron microscopy; type: functional, organism-based
Procedure, shortened: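 Y-strain bloodstream trypomastigotes treated 2 to 24 h at 37°C. Fixed 60 min at 4°C in 2.5% glutaraldehyde in 0.1 M cacodylate, pH 7.2. Postfixed 1 h at 4°C in 1% OsO4 with 0.8% potassium ferricyanide. Acetone-dehydrated, Epon-embedded, sections stained with uranyl acetate and lead citrate, ultrastructure examined by TEM.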

Trypanosoma cruzi [12] = assay: Antitrypanosomal activity against Trypanosoma cruzi Y bloodstream forms after 2 hrs by light microscopy; type: functional, organism-based; procedure, shortened: as §2
[13] = Cardiotoxicity against Swiss-Webster mouse cardiomyocytes assessed as creatine kinase cardiac isotype level by MTT assay; type: toxicity, Heart, Cardiomyocyte; details: read-out: LC50 (the source's name)
Procedure, shortened: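 Embryonic cardiomyocytes from Swiss mice, uninfected, exposed to 0 to 96 μM in DMEM at 37°C. Viability followed by CK-MB released into culture supernatant, alongside light-microscopy checks of morphology and spontaneous contraction; assays at least three times in duplicate.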

Trypanosoma cruzi [14] = assay: Antitrypanosomal activity against Trypanosoma cruzi 762 epimastigotes after 24 hrs by light microscopy; type: functional, organism-based; details: Trypanosoma cruzi, 762, 24 h; procedure, shortened: as §3
Trypanosoma cruzi [15] = assay: Antitrypanosomal activity against bloodstream forms of Trypanosoma cruzi Y infected in Swiss mouse cardiomyocytes assessed as intracellular parasitemia at 10.6 uM after 72 hrs by Pizzi-Brener method; type: functional, organism-based
Mus musculus [16] = assay: Cardiotoxicity in […] mouse assessed as effect on heart rate level at 100 mg/kg/day, ip; type: toxicity, organism-based; design: route intraperitoneal; details: in vivo
Procedure, shortened: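 Colombian strain, 5 × 10³ bloodstream forms i.p. into male C3H/He mice; 100 mg/kg/day given i.p. or by gavage (0.1 ml) daily for 10 doses from parasitemia onset. Mice sedated with diazepam (20 mg/kg i.p.), supine; eight-lead ECG from subcutaneous limb needle electrodes plus precordial lead II. Signal-averaged ECG; heart rate as beats per minute.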

Trypanosoma cruzi [17] = assay: Antitrypanosomal activity against Trypanosoma cruzi Y bloodstream forms infected in Swiss-Webster mouse assessed as reduction in parasite-induced weight loss at 100 mg/kg/day, ip administered 5 days postinfection for 10 consecutive days measured after 120 days; type: functional, organism-based; procedure, shortened: as §4
Trypanosoma cruzi [18] = assay: Antitrypanosomal activity against Trypanosoma cruzi Y bloodstream forms infected in Swiss-Webster mouse assessed as reduction in parasite-induced weight loss in mouse at 50 mg/kg/day, ip administered 5 days postinfection for 10 consecutive days measured on day 120; type: functional, organism-based; procedure, shortened: as §4
Trypanosoma cruzi [19] = assay: Antitrypanosomal activity against Trypanosoma cruzi Y bloodstream forms infected in Swiss-Webster mouse assessed as decrease in parasite load at 50 mg/kg/day, ip administered 8 days postinfection measured on day 2; type: functional; design: scale not given: the % may be the effect or the level left; details: route intraperitoneal
Procedure, shortened: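 Two-day regimen in male Swiss mice infected i.p. with 10^4 Y-strain bloodstream forms: i.p. doses (0.2 ml) at 5 and 8 dpi. Circulating parasites quantified at the 8 dpi peak by Pizzi-Brener method; reduction versus infected untreated mice; n ≥ 6 per group.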

Trypanosoma cruzi [20] = assay: Antitrypanosomal activity against Trypanosoma cruzi Y epimastigotes after 24 hrs by light microscopy; type: functional, organism-based; procedure, shortened: as §3
Trypanosoma cruzi [21] = assay: Antitrypanosomal activity against Trypanosoma cruzi Columbian bloodstream forms infected in C3H mouse assessed as decrease in parasite load at 25 mg/kg/day, ip administered 5 days postinfection for 10 consecutive days measured after 120 days; type: functional, organism-based
Trypanosoma cruzi [22] = assay: Antitrypanosomal activity against Trypanosoma cruzi 960 epimastigotes after 24 hrs by light microscopy; type: functional, organism-based; details: Trypanosoma cruzi, 960, 24 h; procedure, shortened: as §3

CC(C)Oc1cc(NC(=N)c2ccccn2)ccc1-c1ccc(-c2ccc(NC(=N)c3ccccn3)cc2OC(C)C)o1
IC50 (Trypanosoma cruzi [1]): 1000 nM | Activity (Mus musculus [2]): Non-toxic | Activity (Trypanosoma cruzi [3]): 75% | Activity (Mus musculus [4]): Non-toxic | Activity (Trypanosoma cruzi [5]): 94% | IC50 (Trypanosoma cruzi [6]): 110 nM | IC50 (Trypanosoma cruzi [7]): 60 nM | IC90 (Trypanosoma cruzi [7]): 240 nM | Activity (Trypanosoma cruzi [8]): inactive | IC50 (Trypanosoma cruzi [9]): 820 nM | Activity (Trypanosoma cruzi [10]): inactive | Activity (Trypanosoma cruzi [11]): Active | IC50 (Trypanosoma cruzi [12]): 1140 nM | CC50 [13]: > 10600 nM | IC50 (Trypanosoma cruzi [14]): 60 nM | IC90 (Trypanosoma cruzi [14]): 180 nM | IC50 (Trypanosoma cruzi [15]): 25 nM | Activity (Mus musculus [16]): Toxic | Activity (Trypanosoma cruzi [17]): Active | Activity (Trypanosoma cruzi [18]): inactive | Activity (Trypanosoma cruzi [19]): 88% | IC50 (Trypanosoma cruzi [20]): 70 nM | IC90 (Trypanosoma cruzi [20]): 220 nM | Activity (Trypanosoma cruzi [21]): Active | IC50 (Trypanosoma cruzi [22]): 90 nM | IC90 (Trypanosoma cruzi [22]): 280 nM
